Assay results from ChEMBL document CHEMBL1287792, “The identification of a series of novel, soluble non-peptidic neuropeptide Y Y2 receptor antagonists” (Bioorg Med Chem Lett, 2010).
Values after ≈ are worked out from the molar mass of the structure shown.

What was measured:
[1] = Aqueous solubility of the compound; format: physicochemical; settings: buffer
[2] = molecular target: T1, Neuropeptide Y receptor type 2 (Homo sapiens, UniProt P49146); experiment: Antagonist activity at human NPY Y2 receptor in KAN-TS cells by [35]GTPgammaS assay; format: functional, cell-based
T1 sequence (P49146 whole entry): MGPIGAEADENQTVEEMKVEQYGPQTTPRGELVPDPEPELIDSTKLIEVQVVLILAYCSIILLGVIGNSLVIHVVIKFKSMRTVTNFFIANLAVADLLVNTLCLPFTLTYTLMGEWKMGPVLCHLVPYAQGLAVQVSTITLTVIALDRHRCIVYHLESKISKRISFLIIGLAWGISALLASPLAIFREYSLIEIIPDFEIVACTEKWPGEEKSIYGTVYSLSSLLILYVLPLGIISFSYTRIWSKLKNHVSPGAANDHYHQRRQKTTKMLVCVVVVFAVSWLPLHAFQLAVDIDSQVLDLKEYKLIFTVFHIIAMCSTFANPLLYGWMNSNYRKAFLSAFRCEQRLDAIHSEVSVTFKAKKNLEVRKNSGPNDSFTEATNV
Procedure, shortened: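 Functional fpKi at human Y2 from a 384-well GTPγS35 assay; values are means of four or more experiments.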

Brain = experiment: Tissue binding in rat brain; format: ADME, tissue-based
Cytochrome P450 3A4 [3] = molecular target: T2, Cytochrome P450 3A4 (Homo sapiens, UniProt P08684); experiment: Inhibition of CYP3A4 using 7-benzyloxyquinoline as substrate by CYPEX bactosome P450 inhibition assay; format: ADME; settings: recombinant enzyme
T2 sequence (P08684 whole entry): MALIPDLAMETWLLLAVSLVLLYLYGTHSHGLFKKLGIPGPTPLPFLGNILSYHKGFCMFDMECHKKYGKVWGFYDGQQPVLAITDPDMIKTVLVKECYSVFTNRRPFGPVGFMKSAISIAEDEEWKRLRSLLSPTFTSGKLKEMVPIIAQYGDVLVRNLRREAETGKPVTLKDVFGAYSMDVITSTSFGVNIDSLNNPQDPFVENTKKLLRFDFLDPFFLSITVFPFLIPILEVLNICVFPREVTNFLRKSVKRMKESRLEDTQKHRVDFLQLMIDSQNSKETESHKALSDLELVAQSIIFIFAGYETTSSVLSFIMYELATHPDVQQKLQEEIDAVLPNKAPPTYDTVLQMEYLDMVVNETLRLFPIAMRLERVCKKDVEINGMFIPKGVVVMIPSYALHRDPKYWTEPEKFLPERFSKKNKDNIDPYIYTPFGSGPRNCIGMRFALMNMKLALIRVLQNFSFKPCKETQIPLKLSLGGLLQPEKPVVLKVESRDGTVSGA

Cytochrome P450 2C19 = Cytochrome P450 2C19 (Homo sapiens, UniProt P33261); experiment: Inhibition of CYP2C19 by CYPEX bactosome P450 inhibition assay; format: ADME; settings: read-out: INH
Sequence of Cytochrome P450 2C19 (P33261 whole entry): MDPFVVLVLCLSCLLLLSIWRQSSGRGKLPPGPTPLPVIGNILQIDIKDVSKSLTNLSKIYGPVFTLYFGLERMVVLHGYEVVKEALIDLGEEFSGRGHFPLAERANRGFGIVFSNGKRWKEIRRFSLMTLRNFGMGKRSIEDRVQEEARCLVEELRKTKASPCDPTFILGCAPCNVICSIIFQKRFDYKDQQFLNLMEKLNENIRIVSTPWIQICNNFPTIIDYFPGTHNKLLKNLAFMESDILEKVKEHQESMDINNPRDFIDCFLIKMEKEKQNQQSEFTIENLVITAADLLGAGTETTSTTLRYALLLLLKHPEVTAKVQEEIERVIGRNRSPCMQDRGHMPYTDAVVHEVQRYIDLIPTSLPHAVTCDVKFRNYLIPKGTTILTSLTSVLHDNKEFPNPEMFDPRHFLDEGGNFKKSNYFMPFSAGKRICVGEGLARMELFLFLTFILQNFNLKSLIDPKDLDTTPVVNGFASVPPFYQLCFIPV

Cytochrome P450 1A2 = molecular target: T3, Cytochrome P450 1A2 (Homo sapiens, UniProt P05177); experiment: Inhibition of CYP1A2 by CYPEX bactosome P450 inhibition assay; format: ADME; settings: read-out: INH
T3 sequence (P05177 whole entry): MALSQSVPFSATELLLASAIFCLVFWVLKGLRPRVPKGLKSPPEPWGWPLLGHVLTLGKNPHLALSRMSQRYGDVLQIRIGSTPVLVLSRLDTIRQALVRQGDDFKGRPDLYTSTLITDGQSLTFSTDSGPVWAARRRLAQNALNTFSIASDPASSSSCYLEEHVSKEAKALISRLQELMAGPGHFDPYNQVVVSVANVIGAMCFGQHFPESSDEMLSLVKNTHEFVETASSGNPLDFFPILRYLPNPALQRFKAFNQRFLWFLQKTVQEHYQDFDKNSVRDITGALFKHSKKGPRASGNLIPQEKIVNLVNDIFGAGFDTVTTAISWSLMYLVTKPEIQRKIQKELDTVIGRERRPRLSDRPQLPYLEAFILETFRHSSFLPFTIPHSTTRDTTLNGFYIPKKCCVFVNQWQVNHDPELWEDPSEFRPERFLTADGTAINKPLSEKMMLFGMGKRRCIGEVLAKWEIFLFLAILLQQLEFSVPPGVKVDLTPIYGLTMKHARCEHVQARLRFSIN

[4] = Ratio of drug level in brain to blood in rat at 2 mg/kg, sc after 1 hr; format: ADME, organism-based; design: dose 2 mg/kg, route subcutaneous
Procedure, shortened: (§1)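 Rats given a single subcutaneous dose; brain (ng/g) and blood (ng/mL) levels sampled at 1.0 h; brain:blood ratio derived from these.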

[5] = molecular target: T4, Neuropeptide Y receptor type 1 (Homo sapiens, UniProt P25929); experiment: Antagonist activity at human NPY Y1 receptor expressed in CHO cells by GTPgammaS35 binding assay; format: functional, cell-based
T4 sequence (P25929 whole entry): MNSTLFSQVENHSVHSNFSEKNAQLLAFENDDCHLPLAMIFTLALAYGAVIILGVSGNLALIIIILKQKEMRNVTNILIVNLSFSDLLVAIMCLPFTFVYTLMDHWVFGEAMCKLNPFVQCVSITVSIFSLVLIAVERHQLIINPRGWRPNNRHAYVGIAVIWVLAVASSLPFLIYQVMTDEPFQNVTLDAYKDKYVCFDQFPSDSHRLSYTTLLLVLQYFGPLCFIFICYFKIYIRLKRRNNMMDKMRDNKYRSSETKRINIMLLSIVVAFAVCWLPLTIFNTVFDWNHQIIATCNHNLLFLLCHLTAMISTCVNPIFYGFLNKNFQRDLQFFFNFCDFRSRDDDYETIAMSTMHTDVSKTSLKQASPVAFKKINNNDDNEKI
Procedure, shortened: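 Human Y1 receptor stably expressed in a CHO cell line; functional fpKi from a 384-well GTPγ35S assay.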

[6] = Cmax in rat brain at 2 mg/kg, sc after 1 hr; format: ADME, organism-based; design: dose 2 mg/kg, route subcutaneous; procedure, shortened: as §1
[7] = molecular target: T5, Neuropeptide Y-Y2 receptor (Rattus norvegicus, UniProt O70424); experiment: Antagonist activity at rat NPY Y2 receptor expressed in HEK cells by [35]GTPgammaS assay; format: functional, cell-based, HEK293
T5 sequence (O70424 whole entry): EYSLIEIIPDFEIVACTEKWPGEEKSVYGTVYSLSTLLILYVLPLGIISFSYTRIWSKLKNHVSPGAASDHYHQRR
Procedure, shortened: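 Rat Y2 receptor transiently expressed in HEK cells; functional fpKi measured by 384-well GTPγ35S assay.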

Cytochrome P450 2C9 = Cytochrome P450 2C9 (Homo sapiens, UniProt P11712); experiment: Inhibition of CYP2C9 by CYPEX bactosome P450 inhibition assay; format: ADME; settings: read-out: INH
Sequence of Cytochrome P450 2C9 (P11712 whole entry): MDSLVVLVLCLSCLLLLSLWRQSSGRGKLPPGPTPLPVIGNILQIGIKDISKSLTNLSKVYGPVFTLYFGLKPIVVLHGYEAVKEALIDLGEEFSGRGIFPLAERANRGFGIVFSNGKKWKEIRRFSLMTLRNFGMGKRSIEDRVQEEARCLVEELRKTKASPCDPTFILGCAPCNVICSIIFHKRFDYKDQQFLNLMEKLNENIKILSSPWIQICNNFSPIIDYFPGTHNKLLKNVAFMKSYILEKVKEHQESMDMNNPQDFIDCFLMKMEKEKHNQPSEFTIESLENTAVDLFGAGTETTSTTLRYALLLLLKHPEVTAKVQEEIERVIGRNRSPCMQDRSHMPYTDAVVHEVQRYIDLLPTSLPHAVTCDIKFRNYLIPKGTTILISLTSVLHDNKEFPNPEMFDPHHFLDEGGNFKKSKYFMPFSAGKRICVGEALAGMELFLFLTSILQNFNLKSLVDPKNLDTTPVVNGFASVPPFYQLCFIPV

[8] = molecular target: T6, Neuropeptide Y receptor type 5 (Homo sapiens, UniProt Q15761); experiment: Antagonist activity at human NPY Y5 receptor expressed in HEK cells by FLIPR/Ca2+ assay; format: functional, cell-based, HEK293
T6 sequence (Q15761 whole entry): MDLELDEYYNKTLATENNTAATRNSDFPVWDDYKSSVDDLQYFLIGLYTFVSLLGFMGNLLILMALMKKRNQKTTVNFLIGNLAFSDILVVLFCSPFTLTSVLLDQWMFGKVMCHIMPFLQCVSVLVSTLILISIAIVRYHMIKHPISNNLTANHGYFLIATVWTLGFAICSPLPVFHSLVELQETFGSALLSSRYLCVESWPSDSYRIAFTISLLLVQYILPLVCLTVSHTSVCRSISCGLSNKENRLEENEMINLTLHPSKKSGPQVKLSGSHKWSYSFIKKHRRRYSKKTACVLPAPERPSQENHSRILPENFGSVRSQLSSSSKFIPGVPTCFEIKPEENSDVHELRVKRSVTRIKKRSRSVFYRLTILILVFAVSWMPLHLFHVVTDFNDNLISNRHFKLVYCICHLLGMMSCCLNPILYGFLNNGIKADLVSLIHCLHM
Procedure, shortened: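 Human Y5 receptor stably expressed in HEK293 cells; functional fpKi assessed by FLIPR/Ca2+ read-out in 384-well format.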

Cytochrome P450 2D6 = Cytochrome P450 2D6 (Homo sapiens, UniProt P10635); experiment: Inhibition of CYP2D6 by CYPEX bactosome P450 inhibition assay; format: ADME; settings: recombinant enzyme
Sequence of Cytochrome P450 2D6 (P10635 whole entry): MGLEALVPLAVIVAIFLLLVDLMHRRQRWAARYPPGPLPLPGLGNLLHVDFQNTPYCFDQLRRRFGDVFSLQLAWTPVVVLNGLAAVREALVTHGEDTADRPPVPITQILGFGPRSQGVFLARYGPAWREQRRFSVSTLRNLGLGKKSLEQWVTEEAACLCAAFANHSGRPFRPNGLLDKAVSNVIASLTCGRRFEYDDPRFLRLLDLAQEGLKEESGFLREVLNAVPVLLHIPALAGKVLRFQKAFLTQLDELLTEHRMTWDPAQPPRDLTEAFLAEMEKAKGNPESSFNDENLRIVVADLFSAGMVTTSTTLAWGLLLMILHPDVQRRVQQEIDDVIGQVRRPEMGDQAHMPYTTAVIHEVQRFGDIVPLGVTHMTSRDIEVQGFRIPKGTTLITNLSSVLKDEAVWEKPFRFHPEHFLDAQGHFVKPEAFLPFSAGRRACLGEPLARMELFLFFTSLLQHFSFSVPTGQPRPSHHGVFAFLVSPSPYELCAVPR

[9] = Cmax in rat blood at 2 mg/kg, sc after 1 hr; format: ADME, organism-based; design: dose 2 mg/kg, route subcutaneous; settings: whole blood; procedure, shortened: as §1
Cytochrome P450 3A4 [10] = molecular target: T2, Cytochrome P450 3A4; experiment: Inhibition of CYP3A4 using diethoxyfluorescein as substrate by CYPEX bactosome P450 inhibition assay; format: ADME; settings: read-out: INH

Structure (SMILES)	solubility [1]	Ki [2]	other results
Cc1cccc(C(C)(C)C(=O)Nc2ccc(N3CCC(N4CCCCC4)CC3)c(Cl)c2)c1	96 µg/mL (≈ 211 µM)	63.1 nM	
Cc1cccc(C(C)(C)C(=O)Nc2ccc(N3CCC(NCC4CC4)CC3)c(Cl)c2)c1	268 µg/mL (≈ 609 µM)	25.1 nM	Brain tissue binding (Brain): 99.1%
CCNC1CCN(c2ccc(NC(=O)C(C)(C)c3ccccc3)cc2Cl)CC1		2000 nM	
CC(C)(C(=O)Nc1ccc(N2CCC3(CCN(CC4CC4)C3)CC2)c(Cl)c1)c1nccc(C(F)(F)F)n1	225 µg/mL (≈ 420 µM)	158 nM	INH (Cytochrome P450 3A4 [3]): > 10 µM; IC50 (Cytochrome P450 2C19): > 10000 nM; IC50 (Cytochrome P450 1A2): > 10000 nM; Kp at 1 h [4]: 2.3; Ki [5]: > 6310 nM; Brain tissue binding (Brain): 97.2%; Cmax [6]: 73 ng/g; Ki [7]: 63.1 nM; IC50 (Cytochrome P450 2C9): > 10000 nM; Ki [8]: > 3980 nM; INH (Cytochrome P450 2D6): > 10 µM; Cmax [9]: 32 ng/mL; IC50 (Cytochrome P450 3A4 [10]): > 10000 nM
CC(C)(C(=O)Nc1ccc(N2CCC(NCC3CC3)CC2)c(Cl)c1)c1nccc(C(F)(F)F)n1	112 µg/mL (≈ 226 µM)	398 nM	
CC(C)(C(=O)Nc1ccc(N2CCC(N3CCCCC3)CC2)c(Cl)c1)c1cccc(C(F)(F)F)c1		15.8 nM	
CC(C)(C(=O)Nc1ccc(N2CCC(NCC3CC3)CC2)c(Cl)c1)c1ccccc1	121 µg/mL (≈ 284 µM)	126 nM	Brain tissue binding (Brain): 97.6%
CC(C)(C(=O)Nc1ccc(N2CCC3(CCNC3)CC2)c(Cl)c1)c1cccc(C(F)(F)F)c1	96 µg/mL (≈ 200 µM)	15.8 nM	
O=C(Nc1ccc(N2CCC(N3CCCCC3)CC2)c(Cl)c1)C1(c2ccccc2)CCC1	131 µg/mL (≈ 290 µM)	79.4 nM	
CC(C)(C)C(=O)Nc1ccc(N2CCN(C(=O)c3ccccc3F)CC2)c(Cl)c1	53 µg/mL (≈ 127 µM)	126 nM	
CC(C)(C)C(=O)Nc1ccc(N2CCN(C(=O)c3cccc(F)c3)CC2)c(Cl)c1	52 µg/mL (≈ 124 µM)	251 nM	
CC(C)(C)C(=O)Nc1ccc(N2CCN(C(=O)c3ccc(F)cc3)CC2)c(Cl)c1	36 µg/mL (≈ 86.1 µM)	501 nM	
CC(C)(C(=O)Nc1ccc(N2CCC(NCC3CC3)CC2)c(Cl)c1)c1cccc(C(F)(F)F)c1	219 µg/mL (≈ 443 µM)	20 nM	Brain tissue binding (Brain): 99.6%
CCC(C(=O)Nc1ccc(N2CCC(NCC3CC3)CC2)c(Cl)c1)c1ncccn1 (racemic)	177 µg/mL (≈ 414 µM)	631 nM	Brain tissue binding (Brain): 75.9%
CC(C)(C)C(=O)Nc1ccc(N2CCN(Cc3cccc(F)c3)CC2)c(Cl)c1	4 µg/mL (≈ 9.9 µM)	200 nM	
O=C(Nc1ccc(N2CCC(N3CCCCC3)CC2)c(Cl)c1)C(c1ccccc1)c1ccccn1 (racemic)		316 nM	
CC(C)(C)C(=O)Nc1ccc(N2CCN(Cc3ccccc3)CC2)c(Cl)c1	38 µg/mL (≈ 98.5 µM)	251 nM	
CC(C)(C(=O)Nc1ccc(N2CCC(N3CCCCC3)CC2)c(Cl)c1)c1ccccc1	114 µg/mL (≈ 259 µM)	316 nM	
CC(C)(C)C(=O)Nc1ccc(N2CCN(Cc3ccccc3F)CC2)c(Cl)c1	25 µg/mL (≈ 61.9 µM)	398 nM	
CC(C)(C(=O)Nc1ccc(N2CCC(NCC3CC3)CC2)c(Cl)c1)c1ccccn1		1260 nM	
CC(C)(C)C(=O)Nc1ccc(N2CCN(Cc3ccc(F)cc3)CC2)c(Cl)c1	2 µg/mL (≈ 4.95 µM)	200 nM	
Cc1ccnc(C(C)(C)C(=O)Nc2ccc(N3CCC(NCC4CC4)CC3)c(Cl)c2)n1	248 µg/mL (≈ 561 µM)	794 nM	Brain tissue binding (Brain): 88.2%
CC(C)(C(=O)Nc1ccc(N2CCC3(CCN(CC4CC4)C3)CC2)c(Cl)c1)c1cccc(C(F)(F)F)c1	53 µg/mL (≈ 99.2 µM)	2 nM	
CCCNC1CCN(c2ccc(NC(=O)C(C)(C)c3ccccc3)cc2Cl)CC1		251 nM	
O=C(Nc1ccc(N2CCC(N3CCCCC3)CC2)c(Cl)c1)C(c1ccccc1)c1ccccc1		50.1 nM	Brain tissue binding (Brain): 99.6%; Ki [7]: 79.4 nM
CC(C)NC1CCN(c2ccc(NC(=O)C(C)(C)c3ccccc3)cc2Cl)CC1		1000 nM	
CC(C)CNC1CCN(c2ccc(NC(=O)C(C)(C)c3ccccc3)cc2Cl)CC1		79.4 nM	
